From paper PMC6474823 (Molecular cell, 2019)

Target: Hck^3D V284C (Homo sapiens, UniProt P08631, V276C)
Assay: Inhibitor IC50 determination, fluorescent SFK peptide kinase assay
Assay type: biochemical
Details: 1 mM ATP
Outline: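 Kinase concentrations were set in the linear range by prior titration: Src3D WT or V284C at 7.5 nM, Hck3D WT or V284C at 5 nM. Kinase was incubated 30 min with test compound (30 μM top, 3-fold serial dilutions, 10 points) and 1 mM ATP in HEPES pH 7.5 buffer with MgCl2, EGTA, BSA, vanadate and BME. Then 20 μM pyrene-labelled SFK peptide was added for 2 h. Fluorescence was read at ex 344/em 405 nm, in triplicate.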

Hck^3D V284C, sequence (P08631 81-526 V276C): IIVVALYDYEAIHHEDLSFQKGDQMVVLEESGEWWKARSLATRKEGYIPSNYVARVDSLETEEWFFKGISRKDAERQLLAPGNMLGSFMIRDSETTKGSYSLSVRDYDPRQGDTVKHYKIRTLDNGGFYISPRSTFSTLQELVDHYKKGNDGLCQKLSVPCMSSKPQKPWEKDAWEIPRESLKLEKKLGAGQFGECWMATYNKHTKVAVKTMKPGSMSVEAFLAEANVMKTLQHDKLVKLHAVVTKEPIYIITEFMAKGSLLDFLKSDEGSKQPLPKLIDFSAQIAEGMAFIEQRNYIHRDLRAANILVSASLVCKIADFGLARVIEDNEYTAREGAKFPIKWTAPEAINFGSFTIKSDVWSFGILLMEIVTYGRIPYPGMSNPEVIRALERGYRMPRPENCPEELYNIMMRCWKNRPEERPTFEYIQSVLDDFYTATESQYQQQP

SMILES: COCCn1c(/C=C(/C#N)C(=O)NC(C)C)c(-c2ccc(Cl)cc2)c2c(N)ncnc21 [compound 1, (E)- & (Z)-3-(4-Amino-5-(4-chlorophenyl)-7-(2-methoxyethyl)-7H-pyrrolo[2,3-d]pyrimidin-6-yl)-2-cyano-N-isopropylacrylamide]
- inhibition of Hck V284C (IC50, Figure 4C): potently inhibited

SMILES: COCCn1c(/C=C(/C#N)C(=O)NC(C)C)c(-c2ccc(Oc3ccccc3)cc2)c2c(N)ncnc21 [compound 2, (E)- & (Z)-3-(4-Amino-7-(2-methoxyethyl)-5-(4-phenoxyphenyl)-7H-pyrrolo[2,3-d]pyrimidin-6-yl)-2-cyano-N-isopropylacrylamide]
- inhibition of Hck V284C (IC50, Figure 4C): potently inhibited
